Measurements reported in ChEMBL document CHEMBL1123563, “New antifilarial agents. 1. Epoxy sulfonamides and ethynesulfonamides” (J Med Chem, 1987).
Active and inactive are the calls of the source.

What was measured:
molinema dessetae [1] = system: molinema dessetae;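 also: in vitro assay on infective-stage larvae, EC90 being the concentration lethal to 90% of larvae after 7 days of exposure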
[2] = Effective concentration of compound necessary to kill 50% of infective larvae of Molinema dessetae after 7 days was determined in vitro; format: functional
[3] = Effective concentration of compound necessary to kill 50% of infective larvae of Molinema dessetae after 7 days was determined in vitro; Value ranges from 100-500; format: functional
In short: (§1)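 Infective larvae from the intermediate host were decontaminated and held 20 per 1.5 mL in a biphasic medium: L929 feeder layer with RPMI and fetal calf serum (90:10), plus penicillin and streptomycin. Compound solutions at several concentrations were made in DMSO, and 10 μL of each was added. After 7 days, survival was corrected by control, in duplicate runs. EC ranges are given in μM.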

molinema dessetae [4] = assay: Antifilarial activity against Molinema dessetae in vivo against male adult worms at a dose of 200 mg/kg subcutaneously once a day for 5 days; Active; format: functional, organism-based; parameters: dose 200 mg/kg
In short: (§2)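 Proechimys oris of both sexes were each infected with 200 infective larvae dissected from Aedes aegypti mosquitoes. Microfilaremia was checked, and the rodents were treated 150–180 days post-infection. Compound was given subcutaneously as a 1% carboxymethylcellulose suspension once daily for 5 consecutive days. Microfilaremia was followed for 6 weeks, then adult male and female worms were counted at autopsy. A compound was scored active if no males and ≤1.6 females were found (p = 0.12).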

molinema dessetae [5] = assay: Antifilarial activity against Molinema dessetae in vivo against female adult worms at a dose of 200 mg/kg subcutaneously once a day for 5 days; Inactive; format: functional, organism-based; parameters: dose 200 mg/kg
In short: as §2

[6] = Antifilarial activity against Molinema dessetae in vivo in Proechimys oris the natural host at a dose of 200 mg/kg subcutaneously once a day for 5 days. Value is expressed as number of infected P. oris.; format: functional; settings: route subcutaneous
In short: as §2

molinema dessetae [7] = assay: Antifilarial activity against Molinema dessetae in vivo against male adult worms at a dose of 200 mg/kg subcutaneously once a day for 5 days; Inactive; format: functional, organism-based; parameters: dose 200 mg/kg
In short: as §2

molinema dessetae [8] = assay: Antifilarial activity against Molinema dessetae in vivo against male adult worms at a dose of 0.2 mg/kg subcutaneously once a day for 5 days; Active; format: functional, organism-based; parameters: dose 0.2 mg/kg
molinema dessetae [9] = assay: Antifilarial activity against Molinema dessetae in vivo in Proechimys oris the natural host at a dose of 0.2 mg/kg subcutaneously once a day for 5 days. Value is expressed as number of infected P. oris.; format: functional, organism-based; parameters: dose 0.2 mg/kg
molinema dessetae [10] = assay: Antifilarial activity against Molinema dessetae in vivo against female adult worms at a dose of 0.2 mg/kg subcutaneously once a day for 5 days; Active; format: functional, organism-based; parameters: dose 0.2 mg/kg
[11] = Effective concentration of compound necessary to kill 50% of infective larvae of Molinema dessetae after 7 days was determined in vitro; Value ranges from 20-100; format: functional
In short: as §1

molinema dessetae [12] = assay: Effective concentration of compound necessary to kill 90% of infective larvae of Molinema dessetae after 7 days was determined in vitro; Value ranges from 100-500; format: functional
In short: as §1

molinema dessetae [13] = assay: Effective concentration of compound necessary to kill 90% of infective larvae of Molinema dessetae after 7 days was determined in vitro; Value ranges from 20-100; format: functional
In short: as §1

molinema dessetae [14] = assay: Antifilarial activity against Molinema dessetae in vivo against female adult worms at a dose of 200 mg/kg subcutaneously once a day for 5 days; Active; format: functional, organism-based; parameters: dose 200 mg/kg
In short: as §2

molinema dessetae [15] = assay: Antifilarial activity against Molinema dessetae in vivo against female adult worms at a dose of 10 mg/kg subcutaneously once a day for 5 days; Inactive; format: functional, organism-based; parameters: dose 10 mg/kg
In short: as §2

[16] = Antifilarial activity against Molinema dessetae in vivo in Proechimys oris the natural host at a dose of 100 mg/kg subcutaneously once a day for 5 days. Value is expressed as number of infected P. oris.; format: functional; settings: route subcutaneous
In short: as §2

molinema dessetae [17] = assay: Antifilarial activity against Molinema dessetae in vivo against male adult worms at a dose of 100 mg/kg subcutaneously once a day for 5 days; Active; format: functional, organism-based; parameters: dose 100 mg/kg
In short: as §2

[18] = Antifilarial activity against Molinema dessetae in vivo in Proechimys oris the natural host at a dose of 10 mg/kg subcutaneously once a day for 5 days. Value is expressed as number of infected P. oris.; format: functional; settings: route subcutaneous
In short: as §2

molinema dessetae [19] = assay: Antifilarial activity against Molinema dessetae in vivo against female adult worms at a dose of 100 mg/kg subcutaneously once a day for 5 days; Inactive; format: functional, organism-based; parameters: dose 100 mg/kg
In short: as §2

molinema dessetae [20] = assay: Antifilarial activity against Molinema dessetae in vivo against male adult worms at a dose of 100 mg/kg subcutaneously once a day for 5 days; Inactive; format: functional, organism-based; parameters: dose 100 mg/kg
In short: as §2

molinema dessetae [21] = assay: Antifilarial activity against Molinema dessetae in vivo against female adult worms at a dose of 100 mg/kg subcutaneously once a day for 5 days; Active; format: functional, organism-based; parameters: dose 100 mg/kg
In short: as §2

molinema dessetae [22] = assay: Antifilarial activity against Molinema dessetae in vivo against female adult worms at a dose of 10 mg/kg subcutaneously once a day for 5 days; Active; format: functional, organism-based; parameters: dose 10 mg/kg
In short: as §2

molinema dessetae [23] = assay: Antifilarial activity against Molinema dessetae in vivo against male adult worms at a dose of 10 mg/kg subcutaneously once a day for 5 days; Active; format: functional, organism-based; parameters: dose 10 mg/kg
In short: as §2

molinema dessetae [24] = assay: Antifilarial activity against Molinema dessetae in vivo against female adult worms at a dose of 200 mg/kg subcutaneously once a day for 5 days; format: functional, organism-based; parameters: dose 200 mg/kg
In short: as §2

EC90 (molinema dessetae [1]) [µM] | Compound | EC50 [2] [µM] | Activity (molinema dessetae [5]) | Activity [6] | Activity (molinema dessetae [7]) | other results
> 500 | CN1CCN(S(=O)(=O)CC(=O)c2ccccc2)CC1 | > 500 |  |  |  | 
> 500 | CN(C)S(=O)(=O)C#Cc1ccccc1 |  | inactive | 2 |  | EC50 [3]: 500 µM; Activity (molinema dessetae [4]): Active
< 20 | Cc1cccc(C2OC2S(=O)(=O)N2CCOCC2)c1 (configuration not stated) | < 20 | inactive | 2 | inactive | 
< 20 | IVERMECTIN [listing 1 of 2 here] |  |  |  |  | Activity (molinema dessetae [8]): Active; Activity (molinema dessetae [9]): 2; Activity (molinema dessetae [10]): Active
 | CC1OC1S(=O)(=O)N(C)C (configuration not stated) |  | inactive | 2 | inactive | EC50 [11]: 100 µM; EC90 (molinema dessetae [12]): 500 µM
 | O=S(=O)(C1OC1c1ccc(Cl)c(Cl)c1)N1CCCC1 (configuration not stated) |  |  |  |  | EC50 [11]: 100 µM; EC90 (molinema dessetae [13]): 100 µM
 | O=S(=O)(C1OC1c1ccc(Cl)cc1)N1CCOCC1 (configuration not stated) |  | inactive | 2 | inactive | EC50 [11]: 100 µM; EC90 (molinema dessetae [12]): 500 µM
> 500 | CN1CCN(S(=O)(=O)/C=C/c2ccccc2)CC1 |  | inactive | 1 | inactive | EC50 [3]: 500 µM
> 500 | C[C@@]1(c2ccccc2)O[C@@H]1S(=O)(=O)N1CCOCC1 | > 500 | inactive | 2 | inactive | 
> 500 | CCN(CC)C(=O)N1CCN(C)CC1 [DIETHYLCARBAMAZINE] | > 500 |  | 2 |  | Activity (molinema dessetae [14]): Active; Activity (molinema dessetae [4]): Active
 | CCCCCCc1ccc(C2OC2S(=O)(=O)N2CCOCC2)cc1 (configuration not stated) |  | inactive | 1 | inactive | 
> 500 | O=S(=O)(/C=C/c1ccccc1)N1CCOCC1 | > 500 | inactive | 2 | inactive | 
> 500 | O=S(=O)(/C=C\c1ccccc1)N1CCOCC1 |  |  |  |  | EC50 [3]: 500 µM
> 500 | CN1CCNCC1 [METHYLPIPERAZINE] | > 500 |  |  |  | 
 | O=S(=O)([C@@H]1O[C@@H]1c1ccccc1)N1CCOCC1 |  | inactive | 2 | inactive | EC50 [11]: 100 µM; EC90 (molinema dessetae [12]): 500 µM
> 500 | C[C@@H]1O[C@H]1S(=O)(=O)N1CCOCC1 | > 500 | inactive | 2 | inactive | 
 | Cc1ccc(C2OC2S(=O)(=O)N2CCN(C)CC2)cc1 (configuration not stated) |  | inactive | 2 | inactive | EC50 [11]: 100 µM; EC90 (molinema dessetae [12]): 500 µM
 | O=S(=O)(C1CC1c1ccccc1)N1CCOCC1 (configuration not stated) |  | inactive | 2 | inactive | 
< 20 | O=S(=O)(C#Cc1ccccc1)N1CCOCC1 | < 20 |  | 2 |  | Activity (molinema dessetae [14]): Active; Activity (molinema dessetae [4]): Active; Activity (molinema dessetae [15]): inactive; Activity [16]: 2; Activity (molinema dessetae [17]): Active; Activity [18]: 2
< 20 | Cc1ccccc1C1OC1S(=O)(=O)N1CCOCC1 (configuration not stated) | < 20 | inactive | 1 | inactive | 

EC90 (molinema dessetae [1]) [µM] | Compound | EC50 [2] [µM] | Activity (molinema dessetae [5]) | Activity [6] | Activity (molinema dessetae [7]) | other results
 | Cc1cccc(C2OC2S(=O)(=O)N2CCN(C)CC2)c1 (configuration not stated) |  |  |  |  | EC50 [3]: 500 µM; EC90 (molinema dessetae [12]): 500 µM
 | O=S(=O)(C1OC1c1ccc(Cl)c(Cl)c1)N1CCOCC1 (configuration not stated) | < 20 |  | 2 |  | Activity (molinema dessetae [14]): Active; Activity (molinema dessetae [4]): Active; EC90 (molinema dessetae [13]): 100 µM
> 500 | C=C(CS(=O)(=O)N1CCN(C)CC1)c1ccccc1 |  |  |  |  | EC50 [3]: 500 µM
 | CN(C)S(=O)(=O)[C@@H]1O[C@@H]1c1ccccc1 |  |  |  |  | EC50 [3]: 500 µM; EC90 (molinema dessetae [12]): 500 µM
 | CN(C)S(=O)(=O)/C=C\c1ccccc1 |  |  |  |  | EC50 [3]: 500 µM; EC90 (molinema dessetae [12]): 500 µM
 | O=S(=O)(C1OC1c1ccccc1)N1CCN(c2cccc(C(F)(F)F)c2)CC1 (configuration not stated) |  | inactive | 2 | inactive | EC50 [11]: 100 µM; EC90 (molinema dessetae [13]): 100 µM
> 500 | C[C@H]1O[C@H]1S(=O)(=O)N1CCOCC1 |  |  |  |  | EC50 [3]: 500 µM
 | IVERMECTIN [listing 2 of 2 here] | < 20 |  |  |  | 
< 20 | CN1CCN(S(=O)(=O)C#Cc2ccccc2)CC1 | < 20 | inactive | 1 | inactive | 
 | O=S(=O)(C1OC1c1ccccc1)N1CCN(c2ccccc2)CC1 (configuration not stated) |  |  |  |  | Activity (molinema dessetae [19]): inactive; EC50 [11]: 100 µM; Activity [16]: 2; EC90 (molinema dessetae [13]): 100 µM; Activity (molinema dessetae [20]): inactive
> 500 | O=C(CS(=O)(=O)N1CCOCC1)c1ccccc1 | > 500 | inactive | 2 | inactive | 
< 20 | O=[N+]([O-])c1ccc(C2OC2S(=O)(=O)N2CCOCC2)cc1 (configuration not stated) | < 20 |  |  |  | 
 | CCOC(=O)N1CCN(S(=O)(=O)C2OC2c2ccccc2)CC1 (configuration not stated) | < 20 | inactive | 2 | inactive | EC90 (molinema dessetae [13]): 100 µM
 | O=S(=O)([C@@H]1O[C@H]1c1ccccc1)N1CCOCC1 |  |  |  |  | Activity (molinema dessetae [21]): Active; EC50 [11]: 100 µM; Activity [16]: 3; Activity (molinema dessetae [17]): Active; EC90 (molinema dessetae [13]): 100 µM
> 500 | CN1CCN(CC(=O)c2ccccc2)CC1 | > 500 |  |  |  | Activity (molinema dessetae [19]): inactive; Activity [16]: 1; Activity (molinema dessetae [20]): inactive
> 500 | C[C@]1(c2ccccc2)O[C@@H]1S(=O)(=O)N1CCOCC1 | > 500 | inactive | 2 | inactive | 
 | CN1CCN(S(=O)(=O)[C@@H]2O[C@H]2c2ccccc2)CC1 |  |  |  |  | EC50 [11]: 100 µM; Activity (molinema dessetae [22]): Active; Activity [18]: 4; Activity (molinema dessetae [23]): Active; EC90 (molinema dessetae [13]): 100 µM
 | CN1CCN(S(=O)(=O)[C@@H]2O[C@@H]2c2ccccc2)CC1 |  |  |  |  | Activity (molinema dessetae [19]): inactive; EC50 [11]: 100 µM; Activity [16]: 2; EC90 (molinema dessetae [12]): 500 µM; Activity (molinema dessetae [20]): inactive
> 500 | CN1CCN(S(=O)(=O)C2CC2c2ccccc2)CC1 (configuration not stated) |  | inactive | 2 | inactive | EC50 [3]: 500 µM
 | CCCN1CCN(S(=O)(=O)C2OC2c2ccccc2)CC1 (configuration not stated) |  |  | 2 | inactive | EC50 [11]: 100 µM; Activity (molinema dessetae [24]): inactive; EC90 (molinema dessetae [12]): 500 µM

Compound | EC90 (molinema dessetae [1]) [µM] | EC50 [2] [µM] | Activity (molinema dessetae [5]) | Activity [6] | Activity (molinema dessetae [7]) | other results
C1COCCN1 [MORPHOLINE] | > 500 | > 500 |  |  |  | 
O=C(CN1CCOCC1)c1ccccc1 | > 500 | > 500 |  |  |  | Activity (molinema dessetae [19]): inactive; Activity [16]: 2; Activity (molinema dessetae [20]): inactive
